# Read-outs that look alike come from different tables or passages of the source.
# Key:
# MCF7 cells = test: Peptide-SAQdot605 binding, fluorescence microscopy; assay type: cell-based
# [1] = test system: H1299 and H460 xenografts; assay type: in vivo, NOD/SCID mice
# [2] = test system: human NSCLC tumor samples; test: Tumor microarray binding of Peptide-SAQdot 605; details: of 59 human NSCLC tumor samples; 10 nM Peptide-SAQdot 605, 30 minutes
# Summary of the method: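 Commercial paraffin lung cancer tissue microarray; dewaxed, antigen retrieval in 10 mM citrate pH 6.0 at 65°C for 10 min, blocked in PBS + 2.5% BSA. Stained with peptide conjugated 1:1 to streptavidin-Qdot605 in 50% PBS/50% RPMI with 2.5% bovine serum. Washed, DAPI-mounted, three areas imaged per sample. Red Qdot signal compared against green-channel autofluorescence; scored by five independent scientists.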
Samples scored positive for peptide binding [2] [%],Sequence,Binding of peptide-SAQdot605 (MCF7 cells),"H460 tumor/H1299 tumor ([1]; animal shown, 24 h) [fold]","H460 tumor/lung ([1]; animal shown, 24 h) [fold]","H460/lung ([1]; average of mice (± SEM in text), i.v., ex vivo, 24 h)","H460 tumor/H1299 tumor ([1]; average of mice, i.v., ex vivo, 24 h)",Tumor specificity in vivo ([1]; acetylated peptide),"Tumor uptake of non-acetylated peptide ([1]; free amino-terminus, before acetylation)"
–,EAMNSAEQSAAVVQWEKRRI [Peptide H460.1],specific binding,8,15,14 ± 6.5,27,–,–
24,FHAVPQSFYTAP [HCC15.2],–,–,–,–,–,accumulates in both H1299 and H460 tumors,No tumor uptake

# Reference: PMC3967199 (Scientific Reports, 2014)
